ARFGAP1 inh: inhibitors of rat ARFGAP1. Q62848. Arfgap1-stimulated ARF1 GTP hydrolysis, GDP FP detection. inhibition, % at 16.5 µM. actives 0.26% (n = 360,000);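 active means inhibition above a per-plate limit, mean inhibition of low control wells plus 3 SD, cut at about 25% in these data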;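 further: 0% = DMSO wells with enzyme and 100% = wells lacking Arfgap1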
Target sequence (Q62848 1-136 limits assumed): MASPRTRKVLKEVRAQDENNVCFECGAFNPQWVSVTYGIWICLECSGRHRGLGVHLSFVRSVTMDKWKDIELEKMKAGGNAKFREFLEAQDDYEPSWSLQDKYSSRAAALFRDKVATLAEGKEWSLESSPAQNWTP
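Assay system: Rat Arfgap1 GAP domain (His6, aa 1-136), purified enzyme | Buffer or medium: HEPES 25 mM pH 7.5, NaCl 150 mM, MgCl2, DTT | Schedule: GTP hydrolysis reaction 2 h at 25 °C | Signal: FP of antibody-bound GDP Alexa 633 tracer, ex 620/em 688 nm | Measure: Percent inhibition of Arfgap1-stimulated GTP hydrolysis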
PAFAH1B3 inh: PAFAH1B3 (human) inhibition; Q15102; recombinant PAFAH1B3, FP-rhodamine probe, fluorescence polarization; inhibition, % at 3.39 µM; actives 0.28% (n = 340,000);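 active means inhibition above the screen-wide average of all tested compounds plus 3 SD, cut at about 25% in these data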;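 further: 0% = enzyme with DMSO only and 100% = wells lacking PAFAH1B3 protein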
ASAP1 GAP inh: blocks human ASAP1-stimulated Arf1 GTP hydrolysis; actives 0.19% (n = 360,000); Q9ULH1; inhibition, % at 16.5 µM; GDP FP detection; AID 624377; in the data active means inhibition above about 25%;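 further: 0% = vehicle with enzyme and substrate and 100% = no enzyme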
pPAFAH FP inh: inhibitors of human plasma PAF acetylhydrolase (pPAFAH). recombinant pPAFAH, FP-rhodamine probe fluorescence polarization. inhibition, % at 3.39 µM. Q13093. actives 1.5% (n = 330,000);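 active means inhibition above the mean inhibition across the screen plus 3 SD, cut at about 25% in these data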;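 further: inhibitors block binding of the rhodamine activity-based probe so polarization drops; 0% = enzyme with DMSO and 100% = wells lacking pPAFAH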
Target sequence (Q13093 whole entry, looked up): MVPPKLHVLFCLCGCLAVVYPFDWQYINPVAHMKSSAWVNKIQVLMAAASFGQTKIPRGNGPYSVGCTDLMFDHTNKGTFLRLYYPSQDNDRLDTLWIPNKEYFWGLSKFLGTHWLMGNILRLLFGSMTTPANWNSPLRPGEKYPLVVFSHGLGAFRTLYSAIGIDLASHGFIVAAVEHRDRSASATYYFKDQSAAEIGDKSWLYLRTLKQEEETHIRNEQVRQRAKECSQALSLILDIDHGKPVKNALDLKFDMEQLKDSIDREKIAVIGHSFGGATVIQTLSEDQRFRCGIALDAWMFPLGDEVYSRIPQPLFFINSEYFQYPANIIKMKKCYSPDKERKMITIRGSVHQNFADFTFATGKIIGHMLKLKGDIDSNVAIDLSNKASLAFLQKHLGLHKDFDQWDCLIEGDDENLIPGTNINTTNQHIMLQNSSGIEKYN
PAFAH1B2 inh: inhibitors of human PAFAH1B2; P68402; recombinant PAFAH1B2, FP-rhodamine activity probe, fluorescence polarization; inhibition, % at 3.39 µM; actives 1.2% (n = 340,000); AID 492953;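 active means inhibition above the mean of all tested compounds plus 3 SD, cut at about 24% in these data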;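 further: 0% = enzyme with DMSO and 100% = wells lacking PAFAH1B2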
PAFAH2 inh: PAFAH2 (human) inhibition. Q99487. recombinant PAFAH2, FP-rhodamine activity probe, fluorescence polarization. inhibition, % at 3.39 µM. actives 0.99% (n = 340,000). AID 492956;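 active means inhibition above the mean over all tested compounds plus 3 SD, cut at about 30% in these data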;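 further: inhibitors block probe labeling of enzyme so polarization drops; 0% = enzyme with DMSO and 100% = wells lacking PAFAH2 protein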
Numbers without * were called inactive; ! = not active in a repeat. In the library only some 2.7% were active in any assay of this set; here they are far more common.

What do the screens show for `CNC(=O)CS(=O)CC(=O)Nc1cc(OCCOC)c(Cl)cc1Cl` (stereo not drawn)?
ARFGAP1 inh: 6; PAFAH1B3 inh: 3; ASAP1 GAP inh: 1; pPAFAH FP inh: 30*; PAFAH1B2 inh: 4; PAFAH2 inh: -1

Results for O=C(Nc1ccccn1)c1ccc(S(=O)(=O)c2ccc(Cl)cc2)cc1 ?
ARFGAP1 inh: 4; PAFAH1B3 inh: 1; ASAP1 GAP inh: -4; pPAFAH FP inh: 1; PAFAH1B2 inh: 24*; PAFAH2 inh: -4

How did COc1ccc(NS(=O)(=O)c2ccc3oc(SC)nc3c2)cc1 do in these assays?
ARFGAP1 inh: 3; PAFAH1B3 inh: 4; ASAP1 GAP inh: -12; pPAFAH FP inh: 16; PAFAH1B2 inh: -2; PAFAH2 inh: -12

Results for CCOC(=O)c1c2c3c(cccc3n(C)c1=O)C(=O)c1ccccc1-2 ?
ARFGAP1 inh: 2; PAFAH1B3 inh: 26*; ASAP1 GAP inh: 13; pPAFAH FP inh: 31*; PAFAH1B2 inh: 19; PAFAH2 inh: 27

Results for CC(=O)Oc1cc(C(=O)OCC(=O)NC23CC4CC(CC(C4)C2)C3)cc(OC(C)=O)c1OC(C)=O ?
ARFGAP1 inh: -6; PAFAH1B3 inh: 3; ASAP1 GAP inh: 5; PAFAH1B2 inh: 65*; PAFAH2 inh: 88*

What do the screens show for `CCOC(=O)C1CCN(C(=O)COC(=O)CSc2ccc([N+](=O)[O-])cc2)CC1`?
ARFGAP1 inh: 3; PAFAH1B3 inh: 5; ASAP1 GAP inh: -3; pPAFAH FP inh: 31*; PAFAH1B2 inh: 9; PAFAH2 inh: 0

How did COc1ccc(CCN2CCC(CN3C(=S)NC[C@@H]3Cc3ccccc3)CC2)cc1OC do in these assays?
ARFGAP1 inh: 10; ASAP1 GAP inh: -4

What do the screens show for `CN(C(=O)c1cc(COc2ccc(F)c(F)c2)on1)C1CCOC1` (stereo not drawn)?
ARFGAP1 inh: -9; PAFAH1B3 inh: 7; ASAP1 GAP inh: -4; pPAFAH FP inh: 4; PAFAH1B2 inh: -5; PAFAH2 inh: -4

Results for CC(C)c1cc2c(c(O)c1O)[C@@]13CCCC(C)(C)C1CC2OC3=O (stereo partly drawn) ?
ARFGAP1 inh: 14; PAFAH1B3 inh: 12; ASAP1 GAP inh: 12; pPAFAH FP inh: 30*; PAFAH1B2 inh: 54*; PAFAH2 inh: 61*

Results for O=C(CSc1nnc(Cc2cccs2)n1-c1ccc(Cl)cc1)NCc1ccc2c(c1)OCO2 ?
ARFGAP1 inh: 17; PAFAH1B3 inh: 0; ASAP1 GAP inh: 5; pPAFAH FP inh: 25*; PAFAH1B2 inh: -2; PAFAH2 inh: 3

What do the screens show for `COc1ccc(N2CCN(c3ncnc4scc(-c5ccccc5)c34)CC2)cc1`?
ARFGAP1 inh: 0; PAFAH1B3 inh: 3; ASAP1 GAP inh: 2; pPAFAH FP inh: 32*; PAFAH1B2 inh: 3; PAFAH2 inh: 1

What do the screens show for `O=C1NC[C@@H](CCCCN2C[C@H](Cc3ccc(O)cc3)N(CCc3ccc(O)cc3)C(=O)C2=O)N(CCc2ccc(O)cc2)C1=O`?
ARFGAP1 inh: 7; ASAP1 GAP inh: 3

Results for O=[N+]([O-])c1ccc(O)c(C=Nc2ccc3oc(Cc4ccc(Cl)cc4)nc3c2)c1 ?
pPAFAH FP inh: 46*

How did CS(=O)(=O)Nc1ccc(C(=O)Nc2ccccc2Sc2ccccc2)cc1 do in these assays?
ARFGAP1 inh: 5; PAFAH1B3 inh: -1; ASAP1 GAP inh: 11; pPAFAH FP inh: 30*; PAFAH1B2 inh: 5; PAFAH2 inh: -3

What do the screens show for `COc1ccc(C(=O)N/N=C/c2ccc(OC)c(COc3c(F)c(F)cc(F)c3F)c2)cc1`?
ARFGAP1 inh: 9; PAFAH1B3 inh: -5; ASAP1 GAP inh: 2; PAFAH1B2 inh: -5; PAFAH2 inh: -5

How did Cc1ccc(-n2c(Cc3cccs3)nnc2SCC(=O)Nc2ccc(S(N)(=O)=O)cc2)cc1 do in these assays?
ARFGAP1 inh: -18; PAFAH1B3 inh: 8; ASAP1 GAP inh: 13; pPAFAH FP inh: 26*; PAFAH1B2 inh: 7; PAFAH2 inh: 9

What do the screens show for `CN(C)S(=O)(=O)c1ccc(N2CCCC2)c(C(=O)NCC2CCCCC2)c1`?
ARFGAP1 inh: 1; PAFAH1B3 inh: 5; ASAP1 GAP inh: 9; pPAFAH FP inh: 28*; PAFAH1B2 inh: 3; PAFAH2 inh: 0

How did Cc1ccc(C(=O)NNC(=O)C2CCN(S(=O)(=O)c3ccc(Cl)cc3)CC2)cc1 do in these assays?
ARFGAP1 inh: -6; PAFAH1B3 inh: -1; ASAP1 GAP inh: -4; pPAFAH FP inh: 5; PAFAH1B2 inh: 26*; PAFAH2 inh: 7

What do the screens show for `O=C(N/N=C/c1ccoc1)c1ccccc1Br`?
ARFGAP1 inh: 10; PAFAH1B3 inh: 6; ASAP1 GAP inh: -1; PAFAH1B2 inh: 0; PAFAH2 inh: 1

Results for Cc1cccc(NS(=O)(=O)c2ccc(C(=O)N3CC(C)OC(C)C3)cc2)c1C (stereo not drawn) ?
ARFGAP1 inh: 7; PAFAH1B3 inh: 9; ASAP1 GAP inh: 6; pPAFAH FP inh: 29*; PAFAH1B2 inh: 3; PAFAH2 inh: 4

How did Cc1cc(C)c(NC(=O)COC(=O)c2cccc3c2C(=O)c2ccccc2C3=O)c(C)c1 do in these assays?
ARFGAP1 inh: -5; PAFAH1B3 inh: 11; ASAP1 GAP inh: -17; pPAFAH FP inh: 11; PAFAH1B2 inh: 0; PAFAH2 inh: 15

Results for CCN(C(=O)CSc1cc(C)c2ccc(OC)cc2n1)C1CCS(=O)(=O)C1 (stereo not drawn) ?
ARFGAP1 inh: -8; PAFAH1B3 inh: 4; ASAP1 GAP inh: 2; pPAFAH FP inh: -7; PAFAH1B2 inh: 1; PAFAH2 inh: -1

How did COc1cc(NS(=O)(=O)c2ccc3[nH]c(=O)oc3c2)cc(OC)c1 do in these assays?
ARFGAP1 inh: -7; ASAP1 GAP inh: -2; pPAFAH FP inh: 4

How did Cc1c2cc(O)c(=O)cc-2oc2cc(O)c(O)cc12 do in these assays?
ARFGAP1 inh: -9; PAFAH1B3 inh: 89*; ASAP1 GAP inh: 9; pPAFAH FP inh: 78*; PAFAH1B2 inh: 85*; PAFAH2 inh: 96*

How did O=C(N[C@H](C(=O)N1CCC[C@H]1C(=O)NC1CCCC1)C1CCCCC1)c1ccco1 do in these assays?
ARFGAP1 inh: -3; ASAP1 GAP inh: -3

How did O=S(=O)(NC(=NCCc1ccc(Cl)cc1)c1ccccc1Cl)c1cccs1 do in these assays?
ARFGAP1 inh: -10; PAFAH1B3 inh: -1; ASAP1 GAP inh: -2; pPAFAH FP inh: 3; PAFAH1B2 inh: 47*; PAFAH2 inh: 15

What do the screens show for `O=C(Nc1ccc(NS(=O)(=O)c2ccccc2)cc1)c1ccccc1Cl`?
ARFGAP1 inh: 3; PAFAH1B3 inh: 3; ASAP1 GAP inh: -15; pPAFAH FP inh: 25*; PAFAH1B2 inh: 6; PAFAH2 inh: 6

Results for CCN1C(=O)[C@H]2[C@@H](c3ccc(C)cc3)N[C@]3(CCCN(Cc4cccn4C)C3=O)[C@H]2C1=O ?
ARFGAP1 inh: 7; ASAP1 GAP inh: -7

What do the screens show for `Cc1ccc(NC(=O)CN2C(=O)N/C(=C\c3ccco3)C2=O)cc1`?
ARFGAP1 inh: -5; PAFAH1B3 inh: 7; ASAP1 GAP inh: -4; pPAFAH FP inh: 5; PAFAH1B2 inh: 4; PAFAH2 inh: 9

Results for Cc1c(NC(=O)C23CC4CC(CC(C4)C2)C3)c(=O)n(-c2ccccc2)n1C ?
ARFGAP1 inh: -20; PAFAH1B3 inh: 2; ASAP1 GAP inh: 3; pPAFAH FP inh: 0; PAFAH1B2 inh: 8; PAFAH2 inh: 11
